Where two headings read alike, the source gives them in different places.
Columns and labels:
[1] = Liver microsome stability; format: in vitro ADME
FaDu cells [2] = format: cell-based, human
TXNRD1 [3] = molecular target: T1, TXNRD1 (Rattus norvegicus, UniProt O89049); assay: SecTRAP activity; format: biochemical
T1 sequence (O89049 1-499): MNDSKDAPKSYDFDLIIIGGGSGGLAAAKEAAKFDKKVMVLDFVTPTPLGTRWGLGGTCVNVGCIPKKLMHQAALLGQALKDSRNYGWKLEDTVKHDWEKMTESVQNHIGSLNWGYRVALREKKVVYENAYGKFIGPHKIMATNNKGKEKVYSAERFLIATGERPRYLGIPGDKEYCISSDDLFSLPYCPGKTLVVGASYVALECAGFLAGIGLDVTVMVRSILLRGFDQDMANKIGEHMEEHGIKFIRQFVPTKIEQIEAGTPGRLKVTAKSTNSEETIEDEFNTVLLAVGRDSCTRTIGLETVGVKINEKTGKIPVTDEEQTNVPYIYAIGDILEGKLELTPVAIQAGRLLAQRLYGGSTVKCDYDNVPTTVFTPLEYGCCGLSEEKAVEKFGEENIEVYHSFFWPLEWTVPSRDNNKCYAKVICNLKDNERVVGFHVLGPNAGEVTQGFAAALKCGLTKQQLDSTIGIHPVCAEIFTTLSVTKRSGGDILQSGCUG

[4] = test system: JNK and p38 phosphorylation in FaDu cells; assay: Western blot of JNK and p38 phosphorylation; format: cell-based, human; settings: FaDu cells treated for 6 hours
[5] = test system: PyMT-MMTV mice mammary tumors; assay: PyMT-MMTV tumor low frequency dosing study; format: in vivo; settings: for tumor growth in PyMT-MMTV mice: three weeks; for tumor volumes compared to vehicle controls: mice surviving 20–22 days, p<0.05
FaDu cells [6] = format: cell-based, human; remark: listed apart in the source
FaDu cells [7] = assay: Cellular H2O2 production, Amplex red assay; format: cell-based, human
In short: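 FaDu cells were grown at 37 °C, 5% CO2 in medium with 10% FBS, 2 mM L-glutamine and 100 μg/mL penicillin/streptomycin. Tests used medium with 10% FBS plus 25 nM sodium selenite. Compound was given in DMSO (0.01% final) across a concentration range or over a time course. H2O2 was read by Amplex red. Runs were in triplicate, shown as mean ± SEM.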

FaDu cells [8] = assay: Cellular GSH concentrations; format: cell-based, human; settings: 6 hours at 10×IC50
TXNRD1 [9] = molecular target: T1, TXNRD1; assay: Reversibility of TXNRD1 inhibition; format: biochemical
[10] = test system: A549 lung carcinoma cells and MEFs; format: cell-based, human, mouse; settings: for sensitivity of MEFs with the Txnrd1 gene deleted: Txnrd1 -/- vs Txnrd1 fl/fl MEFs
NCI-60 cell panel = settings: read-out: average growth inhibition to 50% (GI50); average over NCI-60 cell panel, screened previously; ref https://dtp.cancer.gov, NSC351105 (TRi-2) and NSC321521 (auranofin); cited from earlier work
HCT116 cells [11] = assay: Cytotoxicity in HCT116 subclones with altered p53 status or BCL-2 overexpression; format: cell-based, human; settings: subclones of HCT116 cells
[12] = test system: FaDu cell xenografts in SCID mice; assay: Repeated dose study in FaDu xenograft-bearing mice; format: in vivo; settings: twice a day i.v., 10 mg/kg TRi-1, 15 mg/kg TRi-2 or 10 mg/kg auranofin; for FaDu xenograft tumor growth: four days
[13] = test system: primary human fibroblasts, primary keratinocytes, CCD841 colon epithelial cells; format: cell-based
GPX1 = molecular target: T2, GPX1 (Homo sapiens, UniProt P07203); assay: GPX1 inhibition; format: biochemical
T2 sequence (P07203 1-203): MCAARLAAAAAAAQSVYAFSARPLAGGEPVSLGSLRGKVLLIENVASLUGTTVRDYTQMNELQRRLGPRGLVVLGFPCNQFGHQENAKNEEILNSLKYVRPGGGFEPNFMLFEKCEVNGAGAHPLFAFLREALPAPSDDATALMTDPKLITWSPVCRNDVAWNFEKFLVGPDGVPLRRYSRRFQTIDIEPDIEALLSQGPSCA

TXNRD1 [14] = molecular target: T1, TXNRD1; format: binding
[15] = test system: human TXNRD1 versus human TXNRD2; assay: Inhibition of human TXNRD1 versus human TXNRD2 with DTNB as substrate; format: biochemical; settings: human recombinant enzymes
In short: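 Human recombinant TXNRD1 and TXNRD2 were assayed with DTNB as substrate, with activity read by absorbance change. TXNRD1 buffer was 50 mM Tris pH 7.5, 2 mM EDTA and 0.1 mg/mL BSA. Compounds were in DMSO. Results were normalized to DMSO and no-enzyme controls. Triplicates, mean ± SEM.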

HCT116 cells [16] = assay: Mitochondrial respiration, Seahorse assay; format: cell-based, human
human cancer cell lines = format: cell-based
[17] = test system: FaDu cell xenografts in SCID mice; assay: [18F]-FDG PET study of FaDu xenografts; format: in vivo, mouse; settings: 5 mg/kg i.p. once daily
In short: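 Male SCID mice carried FaDu xenografts (1×10^6 cells); baseline scan at day 11, with food removed. Isoflurane anaesthesia on a 37 °C pad. [18F]-FDG i.v., 60-min 3D acquisition. Treatment was i.p. once daily (n=8) or vehicle (n=9), rescanned on day 3. SUVmean was taken over ROIs ≥1.8×10^5 Bq/mL, and day 3 was compared with day 0 by paired t-test.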

[18] = test system: MDA-MB-231 xenografts in athymic mice; assay: MDA-MB-231 orthotopic xenograft efficacy study; format: in vivo; settings: for MDA-MB-231 xenograft tumor growth: 22 days, p<0.0001 vs vehicle
SCID mice = assay: Single dose escalation toxicity study; settings: mouse, in vivo, iv
[19] = test system: cellular TXNRD activity in FaDu cells; assay: Cellular TXNRD activity, insulin-endpoint assay; format: cell-based, human; settings: 3 hours of compound exposure
FaDu cells [20] = assay: Cytotoxicity towards FaDu cells, 72 hours; format: cell-based, human; settings: 72 hours of incubation
In short: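 Viability of FaDu cells after 72 h with test compound, in medium with 10% FBS and 25 nM sodium selenite, at 37 °C and 5% CO2. DMSO vehicle at 0.01% final. Run in triplicate and reported as mean ± SEM.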

[21] = i.p. twice a week, TRi-1 5 mg/kg, auranofin 10 mg/kg
[22] = HCT116 cells, 30-minute or 5-hour exposure

Row | SMILES | metabolism in liver microsomes [1] | effect of GSH depletion with BSO on cytotoxicity (FaDu cells [2]) | JNK and p38 phosphorylation [4] | tumor growth in PyMT-MMTV mice [5, 21] | tumor volumes compared to vehicle controls [5] | cellular H2O2 production (FaDu cells [7]) | effect on cellular GSH concentrations (FaDu cells [8]) | cytotoxicity towards MEF cells versus A549 cells [10] | sensitivity of MEFs with the Txnrd1 gene deleted [10] | resistance upon altered p53 status or BCL-2 overexpression (HCT116 cells [11]) | toxicity and mouse weight in repeated dose study [12] | FaDu xenograft tumor growth [12] | potency against non-cancerous cells compared to cancer cell lines [13] | less efficient in inhibiting GPX1 than TXNRD1 (GPX1) | thermal stability of NADPH-reduced TXNRD1 upon incubation with compound (TXNRD1 [14]) | ATP-coupled basal respiration (HCT116 cells [16]; [22]) | other results
1 | CC(=O)OC[C@H]1O[C@@H]([S-])[C@H](OC(C)=O)[C@@H](OC(C)=O)[C@@H]1OC(C)=O.CCP(CC)CC.[Au+] [auranofin, reference compound] | rather rapid metabolism | enhanced the cytotoxicity | did not activate JNK and p38 phosphorylation as robustly | impaired tumor growth | significantly smaller compared to the vehicle controls | increased cellular H2O2 production | lowered GSH | similarly cytotoxic towards these two cell types | minimally affected | no apparent resistance | no signs of overt toxicity or changes in mouse weight | decreased tumor growth compared to vehicle controls within four days | only displayed lower potency against the CDD841 cells | over 1000 fold | not with TRi-2 or auranofin | deteriorated ATP-coupled respiration | SecTRAP formation (NADPH-dependent redox cycling with juglone) (TXNRD1 [3]): maintained substantial NADPH-dependent redox cycling with juglone; survival during observation [5, 21]: two mice in the auranofin group had to be sacrificed due to poor health; cytotoxicity in colony-forming assay (FaDu cells [6]): more cytotoxic than TRi-1; mode of TXNRD1 inhibition (TXNRD1 [9]): irreversibly inhibit TXNRD1 in an NADPH-dependent manner; GI50 (NCI-60 cell panel): 760 nM; GPX1 inhibition (GPX1; preincubated with GPX1 in the absence of GSH, high concentrations): moderate inhibition; TXNRD1 versus TXNRD2 inhibition profile [15]: pan-TXNRD inhibitor; maximal respiratory capacity (HCT116 cells [16]): impaired maximal respiratory capacity; cytotoxic potency, side-by-side comparison (human cancer cell lines): on average more potent than TRi-1
2 | COc1ccc([N+](=O)[O-])c(S(=O)(=O)c2ccc(Cl)cc2)n1 [TRi-1] | rather rapid metabolism | enhanced the cytotoxicity | efficiently activated JNK and p38 phosphorylation | impaired tumor growth | significantly smaller compared to the vehicle controls | increased cellular H2O2 production | no effect on cellular GSH concentrations | preferentially toxic towards the A549 cells | additional resistance | no apparent resistance | no signs of overt toxicity or changes in mouse weight | decreased tumor growth compared to vehicle controls within four days | reduced potency | over 1000 fold | stability was increased | lacked effects on basal respiration | SecTRAP formation (NADPH-dependent redox cycling with juglone) (TXNRD1 [3]; after inhibition of normal TXNRD1 activity and desalting): maintained substantial NADPH-dependent redox cycling with juglone; mode of TXNRD1 inhibition (TXNRD1 [9]; with or without NADPH, before and after desalting): irreversibly inhibit TXNRD1 in an NADPH-dependent manner; activated caspase-3 staining in excised xenografts ([17]; between days three and four): increased staining for activated caspase-3; [18F]-FDG uptake in viable parts of the tumors ([17]; day 3 vs day 0): markedly decreased; MDA-MB-231 xenograft tumor growth ([18]; 10 mg/kg i.p.): significantly decreased compared to the vehicle controls; complete tumor regression ([18]; 10 mg/kg i.p., n=12): one tumor in the TRi-1 i.p. group completely regressing; systemic toxicity in MDA-MB-231 xenograft study ([18]; 10 mg/kg i.v. or i.p.): no signs of overt systemic toxicity; MDA-MB-231 xenograft tumor growth ([18]; 10 mg/kg i.v.): significantly decreased compared to the vehicle controls; specificity for TXNRD1 compared to inhibition of TXNRD2 [15]: 5- to 10 fold; maximal respiratory capacity (HCT116 cells [16]; [22]): little effect on maximal respiratory capacity; highest administrable dose tolerated without overt signs of toxicity (SCID mice): 10 mg/kg; inhibition of cellular TXNRD activity [19]: equal or greater potency compared to that of auranofin
3 | COc1cccc(S(=O)(=O)c2ccc(Cl)cc2)n1 [TRi-62] | – | – | – | – | – | – | – | – | – | – | – | – | – | – | – | – | cytotoxicity towards FaDu cells (FaDu cells [20]): loss of cytotoxicity

— article PMC7059553 (Science translational medicine, 2018)
